We go through 21 molecules from ChEMBL document CHEMBL1124548 (1989).

The target of assay [1] is Human immunodeficiency virus type 1 reverse transcriptase (Human immunodeficiency virus 1) (UniProt Q72547). Kind of assay: Inhibitory activity against HIV-1 replication in MT-4 cells. It is filed as functional, cell-based. To be noted: MT4. In short, it runs like this: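 HTLV-IIIB strain of HIV in MT-4 cells, run in parallel with cytotoxicity on uninfected MT-4 cells. The read-out is protection of infected cells from virus-induced cytopathic effect. ED50 is the dose giving 50% protection.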

A further assay concerns MT4. Kind of assay: Cytotoxic dose in MT-4 cells. The assay is classed as functional. To be noted: Homo sapiens, read-out: CD50 (the source's name).
For assay [2], the target named is Human immunodeficiency virus type 1 reverse transcriptase (Human immunodeficiency virus 1) (UniProt Q72547). Kind of assay: Selectivity index is the […] values against inhibition of HIV-1 in MT-4 cells. It is filed as functional, cell-based. To be noted: MT4. In short, it runs like this:
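Selectivity index is CD50 (50% viability reduction of uninfected MT-4 cells) divided by ED50 (50% protection of HIV-infected MT-4 cells against cytopathic effect). Both come from parallel assays.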

For the molecule `Nc1ncnc2c1ncn2[C@H]1CC[C@@H](CO)O1`, in assay [1], the ED50 stood at 6.4 µM. In addition, the CC50 with MT4 stood at 890 µM. The SI in assay [2] amounted to 139.

In the case of `O=c1[nH]c(=O)n([C@H]2C[C@H](F)[C@@H](CO)O2)cc1I`, the ED50 in assay [1] was found to be 0.16 µM. Moreover, the CC50 in the assay with MT4 is 2.17 µM. In addition, in assay [2], the SI worked out at 13.6.

As to `[N-]=[N+]=N[C@H]1C[C@H](n2cnc3c(N)ncnc32)O[C@@H]1CO`, the ED50 in assay [1] was 5 µM.

As for `[N-]=[N+]=N[C@H]1C[C@H](n2cnc3c(O)ncnc32)O[C@@H]1CO`, the ED50 in assay [1] was more than 8 µM. Besides, the CC50 in the assay on MT4 worked out at 15 µM. Further, the SI in assay [2] is less than 2.

In assay [1], `Cc1cn([C@H]2C[C@H](N=[N+]=[N-])[C@@H](CO)O2)c(=O)[nH]c1=O` [ZIDOVUDINE] came in with an ED50 of 0.003 µM. For the same molecule, the CC50 with MT4 turned out to be 4.8 µM. In assay [2], the SI stood at 1600.

For the molecule `Cc1cn([C@@H]2O[C@H](CO)C[C@@H]2F)c(=O)[nH]c1=O`, in assay [1], the ED50 was more than 500 µM. Also, the CC50 in the assay on MT4 was more than 500 µM.

For `Cc1cn([C@H]2C[C@H](F)[C@@H](CO)O2)c(=O)nc1N`, the ED50 in assay [1] was found to be 1.7 µM. In addition, the CC50 with MT4 worked out at 7.7 µM. For the same molecule, in assay [2], the SI is 4.5.

In assay [1], `Nc1ncnc2c1ncn2[C@H]1C[C@H](F)[C@@H](CO)O1` displayed an ED50 of 50 µM. For the same molecule, the CC50 in the assay with MT4 turned out to be 557 µM. The SI in assay [2] was 11.1.

For the molecule `Cc1cn([C@@H]2O[C@H](CO)C[C@H]2F)c(=O)nc1N`, in assay [1], the ED50 was more than 500 µM. In the assay with MT4, the CC50 is more than 500 µM.

On to `COc1ccn([C@H]2C[C@H](F)[C@@H](CO)O2)c(=O)n1`, for which, in assay [1], the ED50 was 46 µM. The CC50 in the assay on MT4 came to 348 µM. The SI in assay [2] worked out at 7.6.

On to `Cc1cn([C@H]2C=C(F)[C@@H](CO)O2)c(=O)[nH]c1=O`, for which the ED50 in assay [1] stood at 11 µM. Also, the CC50 in the assay with MT4 turned out to be 240 µM. Besides, the SI in assay [2] worked out at 22.

Regarding `O=c1ccn([C@H]2C[C@H](F)[C@@H](CO)O2)c(=O)[nH]1`, in assay [1], the ED50 was found to be 0.04 µM. Moreover, the CC50 with MT4 came out at 16 µM. Besides, the SI in assay [2] came to 400.

In assay [1], `[N-]=[N+]=N[C@H]1C[C@H](n2c(Br)nc3c(N)ncnc32)O[C@@H]1CO` showed an ED50 of more than 500 µM. Moreover, the CC50 with MT4 was determined as 409 µM. In addition, in assay [2], the SI was less than 1.

For `Cc1cn([C@H]2C[C@H](F)[C@@H](CO)O2)c(=O)[nH]c1=O` [ALOVUDINE], the ED50 in assay [1] worked out at 0.001 µM. For the same molecule, the CC50 in the assay with MT4 was determined as 0.197 µM. In assay [2], the SI turned out to be 197.

In assay [1], `O=c1[nH]c(=O)n([C@H]2C[C@H](F)[C@@H](CO)O2)cc1Cl` [RALURIDINE] yielded an ED50 of 0.38 µM. Besides, in the assay on MT4, the CC50 was found to be 535 µM. Also, the SI in assay [2] amounted to 1410.

Take `Nc1ccn([C@@H]2O[C@H](CO)C[C@@H]2F)c(=O)n1`: the ED50 in assay [1] worked out at 9.8 µM. The CC50 in the assay on MT4 is 117 µM. In assay [2], the SI came to 12.

In assay [1], `Cc1cn([C@@H]2O[C@H](CO)C[C@H]2F)c(=O)[nH]c1=O` gave an ED50 of 53 µM. The CC50 with MT4 is more than 500 µM. Besides, in assay [2], the SI is more than 9.4.

`Nc1ncnc2c1nc(Br)n2[C@H]1CC[C@@H](CO)O1` showed an ED50 in assay [1] of 484 µM. Further, the CC50 in the assay with MT4 was determined as 500 µM. Besides, the SI in assay [2] is 1.

`O=c1[nH]c(=O)n([C@H]2C[C@H](F)[C@@H](CO)O2)cc1F` displayed an ED50 in assay [1] of more than 20 µM. For the same molecule, the CC50 in the assay with MT4 was 40 µM. The SI in assay [2] was less than 2.

`OC[C@H]1O[C@@H](n2cnc3c(O)ncnc32)C[C@@H]1F` registered an ED50 in assay [1] of 484 µM. Further, the CC50 in the assay with MT4 stood at 500 µM. In addition, the SI in assay [2] came out at 1.

Turning to `O=c1[nH]c(=O)n([C@H]2C[C@H](F)[C@@H](CO)O2)cc1Br`, the ED50 in assay [1] was 0.41 µM. For the same molecule, the CC50 in the assay on MT4 turned out to be 24 µM. In addition, in assay [2], the SI is 59.
